Tests used:
KB = assay: Cytotoxicity against human KB cells after 48 hrs by MTT assay; assay type: functional, cell-based
A2780 = assay: Cytotoxicity against human A2780 cells after 48 hrs by MTT assay; assay type: functional, cell-based; conditions: A2780, 48 h
Bel-7402 = assay: Cytotoxicity against human Bel7402 cells after 48 hrs by MTT assay; assay type: functional, cell-based; conditions: Bel-7402, 48 h
HT-29 = assay: Cytotoxicity against human HT-29 cells expressing p53 mutant after 48 hrs by SRB assay; assay type: functional, cell-based; conditions: HT-29, 48 h
In short: (§1)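 Cell lines came from CCRC, Taiwan. Cells were seeded at about 5 × 10^3 per well and left overnight. They were then given serum-free medium containing 0-10 μM compound (0.08-10 μM serial dilutions) for 48 h at 37 °C. Cells were fixed with TCA (10% final), stained with SRB (0.4% final), and the dye was dissolved in 10 mM Tris with A515 read. IC50 was taken from a fitted log concentration-response curve.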

HeLa = assay: Cytotoxicity against p53-deficient human HeLa cells after 48 hrs by SRB assay; assay type: functional, cell-based; in short: as §1
[1] = Cytotoxicity against estrogen receptor-negative human […] cells expressing p53 mutant after 48 hrs by SRB assay; assay type: functional, cell-based; in short: as §1
AGS = assay: Cytotoxicity against human AGS cells expressing wild type p53 after 48 hrs by SRB assay; assay type: functional, cell-based; in short: as §1
HepG2 = assay: Cytotoxicity against human HepG2 cells expressing wild type p53 after 48 hrs by SRB assay; assay type: functional, cell-based; conditions: HepG2, 48 h; in short: as §1
THP-1 = assay: Cytotoxicity against human THP1 cells expressing p53 mutant after 48 hrs by SRB assay; assay type: functional, cell-based; conditions: THP-1, 48 h
MCF7 = assay: Cytotoxicity against estrogen receptor-positive human MCF7 cells expressing wild type p53 after 48 hrs by SRB assay; assay type: functional, cell-based; conditions: MCF7, 48 h; in short: as §1
U-937 = assay: Cytotoxicity against human U937 cells expressing p53 mutant after 48 hrs by SRB assay; assay type: functional, cell-based; conditions: U-937, 48 h
K562 = assay: Cytotoxicity against p53-deficient human K562 cells after 48 hrs by SRB assay; assay type: functional, cell-based; conditions: K562, 48 h
[2] = Cytotoxicity against p53-deficient human Hep3B cells after 48 hrs by SRB assay; assay type: functional, cell-based, Hep 3B2; in short: as §1
PC-3 = assay: Cytotoxicity against p53-deficient human PC3 cells after 48 hrs by SRB assay; assay type: functional, cell-based; conditions: PC-3, 48 h; in short: as §1
A549 = assay: Cytotoxicity against human A549 cells expressing wild type p53 after 48 hrs by SRB assay; assay type: functional, cell-based; conditions: A549, 48 h; in short: as §1

CCn1cc(-c2nc3ccc([N+](=O)[O-])cc3[nH]2)c(=O)c2cc(F)c(N3CCNCC3)cc21
IC50 (KB): 1.1 µM
IC50 (A2780): 1.6 µM
IC50 (Bel-7402): 2.1 µM

CCn1cc(-c2nc3ccc([N+](=O)[O-])cc3[nH]2)c(=O)c2cc(F)c(N3CCN(C)CC3)cc21
IC50 (KB): 2.5 µM
IC50 (A2780): 4.7 µM
IC50 (Bel-7402): 4.4 µM

CCn1cc(-c2nc3ccccc3s2)c(=O)c2cc(F)c(N3CCNCC3)nc21
IC50 (KB): 2.4 µM
IC50 (A2780): 2.7 µM
IC50 (Bel-7402): 2.4 µM

CCn1cc(-c2nc3ccccc3s2)c(=O)c2cc(F)c(N3CCNC(C)C3)c(F)c21 (configuration not stated)
IC50 (KB): 24.3 µM
IC50 (A2780): 9.8 µM
IC50 (Bel-7402): 15 µM

CCn1cc(-c2nc3ccccc3o2)c(=O)c2cc(F)c(N3CCNC(C)C3)c(F)c21 (configuration not stated)
IC50 (KB): 18.9 µM
IC50 (A2780): 83.5 µM
IC50 (Bel-7402): 5.7 µM

CCn1cc(-c2nc3ccc([N+](=O)[O-])cc3s2)c(=O)c2cc(F)c(N3CCNCC3)cc21
IC50 (KB): 0.7 µM
IC50 (A2780): 0.7 µM
IC50 (Bel-7402): 1.8 µM

CCn1cc(-c2nc3ccccc3[nH]2)c(=O)c2cc(F)c(N3CCNCC3)cc21
GI50 (HT-29): > 10 µM
IC50 (HT-29): > 10 µM
IC50 (KB): 10.5 µM
GI50 (HeLa): > 10 µM
IC50 (HeLa): > 10 µM
GI50 [1]: > 10 µM
IC50 [1]: > 10 µM
GI50 (AGS): 9.5 µM
IC50 (AGS): > 10 µM
GI50 (HepG2): > 10 µM
IC50 (HepG2): > 10 µM
IC50 (THP-1): > 10 µM
GI50 (MCF7): > 10 µM
IC50 (MCF7): > 10 µM
IC50 (A2780): 0.8 µM
IC50 (U-937): > 10 µM
IC50 (K562): > 10 µM
IC50 (Bel-7402): 27.4 µM
GI50 [2]: > 10 µM
IC50 [2]: > 10 µM
GI50 (PC-3): > 10 µM
IC50 (PC-3): > 10 µM
GI50 (A549): 0.6 µM
IC50 (A549): 4.7 µM

CCn1cc(-c2nc3ccccc3[nH]2)c(=O)c2cc(F)c(N3CCNCC3)nc21
GI50 (HT-29): > 10 µM
IC50 (HT-29): > 10 µM
IC50 (KB): 2 µM
GI50 (HeLa): 6.4 µM
IC50 (HeLa): 10 µM
GI50 [1]: 3.3 µM
IC50 [1]: 10 µM
GI50 (AGS): 2.1 µM
IC50 (AGS): 6.6 µM
GI50 (HepG2): 6.8 µM
IC50 (HepG2): 9.1 µM
IC50 (THP-1): > 10 µM
GI50 (MCF7): 8.3 µM
IC50 (MCF7): 9.5 µM
IC50 (A2780): 4.8 µM
IC50 (U-937): > 10 µM
IC50 (K562): 9.1 µM
IC50 (Bel-7402): 4.1 µM
GI50 [2]: 3.7 µM
IC50 [2]: 7.8 µM
GI50 (PC-3): > 10 µM
IC50 (PC-3): > 10 µM
GI50 (A549): 4.9 µM
IC50 (A549): 7.8 µM

CCn1cc(-c2nc3ccc([N+](=O)[O-])cc3s2)c(=O)c2cc(F)c(N3CCN(C)CC3)cc21
GI50 (HT-29): > 10 µM
IC50 (HT-29): > 10 µM
IC50 (KB): 5.8 µM
GI50 (HeLa): > 10 µM
IC50 (HeLa): > 10 µM
GI50 [1]: > 10 µM
IC50 [1]: > 10 µM
GI50 (AGS): 2.6 µM
IC50 (AGS): 4.5 µM
GI50 (HepG2): > 10 µM
IC50 (HepG2): > 10 µM
IC50 (THP-1): > 10 µM
GI50 (MCF7): > 10 µM
IC50 (MCF7): > 10 µM
IC50 (A2780): 4.3 µM
IC50 (U-937): > 10 µM
IC50 (K562): > 10 µM
IC50 (Bel-7402): 7.7 µM
GI50 [2]: > 10 µM
IC50 [2]: > 10 µM
GI50 (PC-3): 5.5 µM
IC50 (PC-3): 7.5 µM
GI50 (A549): 4.7 µM
IC50 (A549): 10 µM

CCn1cc(-c2nc3ccc([N+](=O)[O-])cc3[nH]2)c(=O)c2cc(F)c(N3CCNCC3)nc21
IC50 (KB): 22.4 µM
IC50 (A2780): 12.4 µM
IC50 (Bel-7402): 10.8 µM

CC[C@@]1(O)C(=O)OCc2c1cc1n(c2=O)Cc2cc3cc(O)ccc3nc2-1 [HYDROXYCAMPTOTHECIN]
IC50 (KB): 0.6 µM
IC50 (A2780): 0.7 µM
IC50 (Bel-7402): 0.2 µM

CCn1cc(-c2nc3ccc([N+](=O)[O-])cc3o2)c(=O)c2cc(F)c(Cl)cc21
IC50 (KB): 0.5 µM
IC50 (Bel-7402): 1.8 µM

CCn1cc(-c2nc3ccccc3[nH]2)c(=O)c2cc(F)c(N3CCNC(C)C3)c(F)c21 (configuration not stated)
IC50 (KB): 19.1 µM
IC50 (A2780): 11.6 µM
IC50 (Bel-7402): 30.2 µM

CCn1cc(-c2nc3ccccc3[nH]2)c(=O)c2cc(F)c(N3CCN(C)CC3)cc21
IC50 (KB): 36.7 µM

Reference: ChEMBL document CHEMBL1153527, “Discovery of a novel series of quinolone and naphthyridine derivatives as potential topoisomerase I inhibitors by scaffold modification” (J Med Chem, 2009)
